Consider 97 molecules from ChEMBL document CHEMBL4513216, “Probing the Open Global Health Chemical Diversity Library for Multistage-Active Starting Points for Next-Generation Antimalarials” (ACS Infect Dis, 2020).

The data set in a line: Toxicity liver stage against HepG2, at 10uM. It is filed as cell-based. Also on record: test concentration 10 uM, cell line HepG2-A16-CD81EGFP. Conditions: human, HepG2-A16-CD81EGFP cells; read-out: INHIBITION
The essentials: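 Uninfected HepG2-A16-CD81EGFP cells, 3 × 10^3 per well, 1536-well, plated on prespotted compound at 10 μM final, parasite-free screening media added to match infected plates; puromycin 10 μM positive, DMSO 0.5% negative; run in parallel with 48 h PbLuc assay at 37 °C, 5% CO2; viability by CellTiter-Glo luminescence, normalized to controls.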
For the molecule `FC(F)(F)CCN(Cc1ccon1)C1CCC1`, the cytotoxicity at 10 µM is 1.19%. Under `COc1ccc(C(C)Nc2cnn(C)c(=O)c2Cl)cc1OC` (configuration not stated) stands 18.7%; under `CCOc1ccc2[nH]c(=O)c(CN(C)CCc3cn[nH]c3)cc2c1`, 25.9%; under `Cc1cnn(C2CN(Cc3nc(-c4ccccc4C)no3)C2)c1`, -10.6%. As for `O=C(c1cc2ccccc2s1)N1CCC(C(=O)O)(n2cccn2)CC1`, the cytotoxicity at 10 µM is 11.3%.

As for `CCC(CC)C(=O)N1CCN(Cc2nc3ccccc3c(=O)[nH]2)CC1`, the cytotoxicity at 10 µM is -17.6%.

Turning to `COCC1CN(Cc2c(C)noc2C)Cc2cn(C)nc21` (configuration not stated), the cytotoxicity at 10 µM stood at 13.2%.

Take `Cc1nc(CNC(C)c2ccc(S(=O)(=O)N(C)C)cc2)no1` (configuration not stated): the cytotoxicity at 10 µM is -4.32%. In the case of `c1cnc(-c2cnc(N3CCSCC3)nc2C2CCCO2)cn1` (configuration not stated), the cytotoxicity at 10 µM was found to be 4.4%.

With `COc1ccc(OC)c(C(=O)N2CCCCC2Cn2cccn2)c1` (configuration not stated), the cytotoxicity at 10 µM was -0.677%. In the case of `O=C(c1ccno1)N1CC[C@@H]2CN(C3CCOCC3)CCO[C@@H]2C1`, the cytotoxicity at 10 µM was -102%.

Consider `Cc1nc(-c2ccc(CC(=O)N3CCN(C(=O)C(C)C)CC3)cc2)cs1`, for which the cytotoxicity at 10 µM came out at 12.8%. Under `CCOCCC(=O)N(C)c1ccc(F)c(Cl)c1` stands 0.232%. `CCOCC1CN(C(=O)c2ccco2)Cc2nn(C)cc21` (configuration not stated): the cytotoxicity at 10 µM worked out at 3.86%. As for `CCc1cc(NC2CCN(Cc3ccccc3F)CC2)n2nccc2n1`, the figure is -6%. For `CC(C)c1ncncc1C(=O)N1CCN(Cc2ccsc2)CC1`, the cytotoxicity at 10 µM was -4.49%. Turning to `O=C(NCc1ccc(Cl)cc1)N1CCN(CC(O)C2CC2)CC1` (configuration not stated), the cytotoxicity at 10 µM is 8.66%. On to `COCC1N(C(=O)c2ccco2)C2CCC1(O)CC2` (configuration not stated), for which the cytotoxicity at 10 µM came out at 1.4%. Under `CC(C)N(C)C(=O)C1=NOC2(CCN(C(=O)c3ccc(Cl)cc3)C2)C1` (configuration not stated) stands -16.7%. As for `CCC(C)c1noc(C2CCN(C(=O)Cn3nc(C)cc3C)CC2)n1` (configuration not stated), the figure is 6.58%. As for `COCCN1CCC(CNC(=O)C2(c3ccc(Br)cc3)CCCC2)C1` (configuration not stated), the figure is -5.3%. In the case of `CCS(=O)(=O)NCCNc1c(C#N)cnc2c(F)cc(F)cc12`, the cytotoxicity at 10 µM turned out to be 16.2%.

Take `Cc1nc(C2CCCN(C(=O)c3cc4c(s3)CCCC4)C2)no1` (configuration not stated): the cytotoxicity at 10 µM is -7.03%. As for `O=C1COc2ccc(S(=O)(=O)NCCC3=CCCCC3)cc2N1`, the figure is 5.42%; as for `Cc1ccsc1CN(C)c1nc2c(cnn2C(C)(C)C)c(=O)[nH]1`, 33.3%.

For the molecule `CN(Cc1nccn1C)C1CCCN(Cc2noc(C3CC3)n2)C1` (configuration not stated), the cytotoxicity at 10 µM is -3.54%. Under `CCC(C)NC(=O)c1cncc(Br)c1` (configuration not stated) stands 1.24%. Under `Cn1cc(CNC2CCCOc3c(Cl)cccc32)cn1` (configuration not stated) stands 10.7%; under `C[C@@H]1CN(C(=O)CSc2nncn2C)C[C@@]1(O)C1CC1`, -15.7%; under `Cc1cnn(CC2CCCCN2C(=O)c2csc(C)n2)c1` (configuration not stated), -1.16%. As for `O=C(CSc1nncs1)N1CCN(Cc2ccc(Cl)s2)CC1`, the figure is -4.14%; as for `COc1ccc(CNCC(C)Oc2ccccn2)cc1` (configuration not stated), -2.7%.

With `CC1CN(C)CCN1CC(=O)NCCOc1ccc(Cl)cc1` (configuration not stated), the cytotoxicity at 10 µM was -8.69%.

Regarding `COc1ccc(C2=CCN(C(=O)C3CCCN(C(C)=O)C3)CC2)cc1` (configuration not stated), the cytotoxicity at 10 µM was -13.4%.

With `CC(C(=O)N(C)Cc1noc(C2CCC2)n1)N1CCc2ccccc2C1` (configuration not stated), the cytotoxicity at 10 µM is -79.1%. Under `O=C(NCc1ccccc1)N1CCn2c(Cn3cccn3)cnc2C1` stands -71%; under `CC(C)(C)C(O)CN1CCN(Cc2ccc(C#N)cc2)CC1` (configuration not stated), -8.88%; under `CN(CC(O)C(F)(F)F)C(=O)Nc1cccc(C(F)F)c1` (configuration not stated), 5.46%. As for `c1ccc2c(c1)CC(n1ccnc1-c1cc3n(n1)CCNC3)CO2` (configuration not stated), the figure is 4.58%; as for `O=C(c1cc(Cl)c[nH]1)N1CCCC(c2cc(C(F)(F)F)[nH]n2)C1` (configuration not stated), 18%. For the molecule `CCCNCc1cn(Cc2ccccc2)nc1-c1cccnc1`, the cytotoxicity at 10 µM turned out to be 5.13%. Turning to `CSC(C)(C)CNC(=O)NCC[S+]([O-])c1ccccc1` (configuration not stated), the cytotoxicity at 10 µM was 15.5%. As for `COc1ccc2nnc(CCCC(=O)Nc3nc4c(s3)CCC4)n2n1`, the figure is -5.01%. Under `Cc1cc(NC(N)=O)ccc1OCC(F)(F)F` stands -0.883%; under `Cc1cnn(CC2CCCCN2CCC(=O)Nc2cc(C)on2)c1` (configuration not stated), -0.674%.

As to `CN(C)Cc1cccc(-c2cccnc2C(=O)NCc2ccccn2)c1`, the cytotoxicity at 10 µM was 5.39%. Under `O=S(=O)(NC[C@H]1OC[C@@H](NCc2cccs2)[C@@H]1O)c1ccccc1` stands 3.98%; under `O=C(O)c1cc(-n2cc3c(n2)CCC3)cc(S(=O)(=O)N2CCOCC2)c1`, -7.95%. Consider `CCc1ccc(C(C)NCc2nccn2Cc2ccccc2)o1` (configuration not stated), for which the cytotoxicity at 10 µM was -1.2%. As for `Cc1ccc(C2=CCN(C(=O)C3CCN(C)C(=O)C3)CC2)cc1` (configuration not stated), the figure is -12.1%; as for `CCOc1ccc(OCc2nc3c(c(=O)[nH]2)CCNC3)cc1`, 8.55%. As for `CC(C)c1cc(C(=O)NCCN2CCCCC2CO)on1` (configuration not stated), the figure is 2.07%; as for `O=C1CC(c2ccccc2)c2sc(C(=O)O)c(-c3ccccc3)c2N1` (configuration not stated), -2.31%.

Turning to `CCS(=O)(=O)N1CCN(CCn2cccn2)c2nc(C)ccc2C1`, the cytotoxicity at 10 µM came out at 9.88%. As for `O=C(Cc1ccsc1)NCC1Cn2nnc(-c3ccoc3)c2CO1` (configuration not stated), the figure is 17.6%; as for `CC(C)C(=O)N1CCc2onc(C(=O)NCCN(C)C)c2C1`, 5.56%. Under `CCN(Cc1nc(COC)no1)Cc1cc2ccc(F)cc2[nH]c1=O` stands 2.03%; under `CNS(=O)(=O)c1ccc(CNC(=O)N(C)C(C)COC)cc1` (configuration not stated), -5.12%; under `CCC1(CO)CCCN(C(=O)c2ccc(N3CCN(C)CC3)cc2)C1` (configuration not stated), -4.71%. In the case of `CC(C)N(C)C(=O)Cn1ncc(N(C)CCc2ccccc2)cc1=O`, the cytotoxicity at 10 µM is 0.562%. Under `O=C(NCc1cccs1)C1CCCN(c2cc(-n3cncn3)ncn2)C1` (configuration not stated) stands 0.827%; under `Cc1cc(-c2cnc(N3CCCC3)nc2-c2ccc(C)s2)on1`, -0.279%; under `Cc1ccc(NC(=O)CN[C@H](C(N)=O)C(C)C)cc1F`, 11%. As for `N#Cc1ccc(NC2CCN(c3ncccn3)CC2)cc1C(F)(F)F`, the figure is 27.5%; as for `O=C([C@H]1C[C@H]2OCC[C@H]2N(CC2CC2)C1)N1CCCC1`, -0.542%; as for `Cc1cc(C)c(C(=O)NC(CN2CCCC2)c2ccccc2)c(=O)[nH]1` (configuration not stated), -2.57%. Turning to `CC(C)=CCN1CCN(C(=O)C2CC2)CC1`, the cytotoxicity at 10 µM came to 6.64%. Under `Cc1cc(NC(=O)c2ccc(C)c(F)c2)[nH]n1` stands -42.1%; under `O=C(CCN1CCOCC1)NC(Cc1ccsc1)c1nccs1` (configuration not stated), 3.35%; under `CC(C)[C@H]1CN(C2Cc3ccccc3C2)C[C@@H]1NS(=O)(=O)N(C)C`, 1.52%. Consider `O=C(N1CCCC(n2cncn2)C1)C1(c2ccc(Cl)cc2)CCC1` (configuration not stated), for which the cytotoxicity at 10 µM is -2.11%. Turning to `CCc1ncc(CN2C[C@@H]3CC[C@H]2CN(C(=O)C2CCC2)C3)cn1`, the cytotoxicity at 10 µM was determined as 4.96%. As for `CC(C)(O)CCc1cccc(C(=O)N2CCC3(CCOCC3)CC2)c1`, the figure is 1.14%; as for `COc1cnc(N2CCC(c3ncc[nH]3)CC2)nc1`, 0.852%; as for `Cc1cc(C)c(CNC(=O)NC2CCOCC2)c(=O)[nH]1`, -7.05%. As for `Cc1cc(C#N)ccc1S(=O)(=O)N1CCN(C)Cc2ccccc21`, the figure is 5.34%; as for `Fc1ccc(-c2nc(CN3CCCCC3Cn3cncn3)co2)cc1` (configuration not stated), -8.18%; as for `CC(=O)Nc1nc(CN2CCOC(Cn3cc(C)cn3)C2)cs1` (configuration not stated), 11.3%. In the case of `COc1cccc(Nc2nc(-c3ccncc3)nc3c2CNCC3)c1`, the cytotoxicity at 10 µM was -6.61%.

For `CC(C)N(C)C(=O)CN1C(=O)OC[C@@H]1c1ccccc1`, the cytotoxicity at 10 µM was -47.7%. As for `NS(=O)(=O)c1cnn(-c2ccc(NC(=O)CC3CCCC3)cn2)c1`, the figure is 6.74%; as for `Cc1cc(-c2cnc(NC3CCCC3)nc2-c2ccco2)on1`, -7.56%; as for `CNc1cc(CNC(=O)c2ccncc2)nc(-c2ccncc2)n1`, -7.16%.

With `Cc1sc(CN)nc1-c1ccc(Cl)cc1Cl`, the cytotoxicity at 10 µM is -1.14%. Under `CC[C@H]1CN2CC[C@H]1C[C@@H]2CNCc1ccc(N(C)C)cc1` stands -5.66%. Under `Fc1ccccc1CN(CCCn1ccnc1)CC1CCOC1` (configuration not stated) stands 8.68%; under `CC(C)(O)CCc1cccc(C(=O)N2CCC[C@H]2CN2CCCC2)c1`, -1.13%; under `COCc1nc(N(C)C)ncc1C(=O)Nc1cc(C)cc(C)c1`, 6.89%. As for `c1ncn(CC2CCCN(CC3CCCCC3)C2)n1` (configuration not stated), the figure is 4.61%. As to `Cc1ccc(C2COCCN2C(=O)c2ccc(N(C)C)cc2)o1` (configuration not stated), the cytotoxicity at 10 µM is 4%. Under `Cc1cc(CN2CCc3c(CNc4ncccn4)cncc3C2)oc1C` stands -82.6%; under `CC(=O)NCC(=O)N(CCN1CCOCC1)Cc1ccco1`, -9.04%.

Regarding `CCN(Cc1cccc2c1OCO2)C(=O)Nc1ccncc1`, the cytotoxicity at 10 µM stood at 2.58%. Under `Cc1cccc2c1OCCC2NCc1c(C)nn(C)c1N(C)C` (configuration not stated) stands -5.72%; under `O=C(c1cnc2c(cnn2C2CCCC2)c1)N1CCCSCC1`, -9.3%; under `O=C1[C@@H]2CCN(Cc3ccncc3)C[C@@H]2OCCN1c1ccccc1`, -1.06%. As for `CCn1cc(S(=O)(=O)N2CCC(C3CCCCN(C)C3=O)CC2)c(C)n1` (configuration not stated), the figure is 6.58%.
